From ChEMBL document CHEMBL1926598, “Synthesis, anti-inflammatory activity and ulcerogenic liability of novel nitric oxide donating/chalcone hybrids” (Bioorg Med Chem, 2012)

Legend:
Rattus norvegicus [1] = assay: Antiinflammatory activity in albino rat assessed as inhibition of carrageenan-induced paw edema at 100 mg/kg, po administered 30 mins prior to challenge measured after 1 hr relative to untreated control; assay type: functional
Outline: (§1)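 Adult male albino rats (120–140 g), groups of four, fasted 24 h with water allowed. Test compound suspended in 0.5% w/v CMC in water, given orally at 100 mg/kg; controls received CMC alone. After 30 min, 0.1 mL of 1% carrageenan in saline injected subplantar into right hind paw, saline into left. Paw thickness measured by caliper; % inhibition = [(VR−VL)control − (VR−VL)treated]/(VR−VL)control ×100; one-way ANOVA versus control.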

Rattus norvegicus [2] = assay: Antiinflammatory activity in albino rat assessed as inhibition of carrageenan-induced paw edema at 100 mg/kg, po administered 30 mins prior to challenge measured after 2 hrs relative to untreated control; assay type: functional; outline: as §1
Rattus norvegicus [3] = assay: Antiinflammatory activity in albino rat assessed as inhibition of carrageenan-induced paw edema at 100 mg/kg, po administered 30 mins prior to challenge measured after 3 hrs relative to untreated control; assay type: functional; outline: as §1
Rattus norvegicus [4] = assay: Antiinflammatory activity in albino rat assessed as inhibition of carrageenan-induced paw edema at 100 mg/kg, po administered 30 mins prior to challenge measured after 4 hrs relative to untreated control; assay type: functional; outline: as §1
Rattus norvegicus [5] = assay: Antiinflammatory activity in albino rat assessed as inhibition of carrageenan-induced paw edema at 100 mg/kg, po administered 30 mins prior to challenge measured after 5 hrs relative to untreated control; assay type: functional; outline: as §1
Rattus norvegicus [6] = assay: Gastric toxicity in albino rat assessed as ulcer index at 100 mg/kg, po after 5 hrs; assay type: organism-based; parameters: dose 100 mg/kg, route oral; settings: in vivo
Outline: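 Rats dosed orally at 100 mg/kg in 0.5% CMC (n = 4). Stomach lesions counted and graded by area: level I <1 mm², II 1–3 mm², III >3 mm². Ulcer index = 1×(level I count) + 2×(level II) + 3×(level III). Mean ± SEM; one-way ANOVA versus control.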

[7] = Induction of nitric oxide release at 0.1 mM after 1 hr in phosphate buffer at pH 7.4 by Griess assay; assay type: physicochemical; settings: pH 7.4, 1 h, 100 µM
Outline: (§2)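 Compound at a final 10^-4 M with 0.5 mM N-acetylcysteine in phosphate buffer pH 7.4 at 37 °C. Reaction mixture treated with Griess reagent (sulfanilamide, N-naphthylethylenediamine, phosphoric acid), 10 min at room temperature, absorbance read at 546 nm. Sodium nitrite standards (10–80 nmol/mL) used for calibration. NO reported as mol/mol, n = 4 reaction mixtures.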

[8] = Induction of nitric oxide release at 0.1 mM after 2 hrs in phosphate buffer at pH 7.4 by Griess assay; assay type: physicochemical; settings: pH 7.4, 2 h, 100 µM; outline: as §2
[9] = Induction of nitric oxide release at 0.1 mM after 3 hrs in phosphate buffer at pH 7.4 by Griess assay; assay type: physicochemical; settings: pH 7.4, 3 h, 100 µM; outline: as §2
[10] = Induction of nitric oxide release at 0.1 mM after 4 hrs in phosphate buffer at pH 7.4 by Griess assay; assay type: physicochemical; settings: pH 7.4, 4 h, 100 µM; outline: as §2
[11] = Induction of nitric oxide release at 0.1 mM after 5 hrs in phosphate buffer at pH 7.4 by Griess assay; assay type: physicochemical; settings: pH 7.4, 5 h, 100 µM; outline: as §2
[12] = Induction of nitric oxide release at 0.1 mM after 6 hrs in phosphate buffer at pH 7.4 by Griess assay; assay type: physicochemical; settings: pH 7.4, 6 h, 100 µM; outline: as §2
[13] = Induction of nitric oxide release at 0.1 mM in 0.1 N HCl buffer at pH 1.0 by Griess assay; assay type: physicochemical; settings: pH 1, 100 µM
Outline: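 Griess procedure as at neutral pH, but in 0.1 N HCl pH 1 in place of phosphate buffer. Compound at a final 10^-4 M with N-acetylcysteine, 37 °C. Absorbance read at 546 nm against sodium nitrite standards (10–80 nmol/mL). Release expressed relative to a theoretical 1 mol NO/mol compound.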

Rattus norvegicus [14] = assay: Antiinflammatory activity in albino rat assessed as inhibition of carrageenan-induced paw edema at 100 mg/kg, po administered 30 mins prior to challenge measured after 3 hrs relative to indomethacin; assay type: functional; parameters: scale not given: the % may be the effect or the level left
Outline: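 Carrageenan paw edema in male albino rats (120–140 g, n = 4, fasted 24 h), compound 100 mg/kg po in 0.5% CMC 30 min before subplantar 1% carrageenan (0.1 mL). Percent edema inhibition at the stated hour from right minus left paw thickness versus the CMC control, then expressed as a percentage of the indomethacin (100 mg/kg) response at the same time.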

| SMILES | inhibition in vivo at 100 mg/kg (Rattus norvegicus [1]) | inhibition in vivo at 100 mg/kg (Rattus norvegicus [2]) | inhibition in vivo at 100 mg/kg (Rattus norvegicus [3]) | inhibition in vivo at 100 mg/kg (Rattus norvegicus [4]) | inhibition in vivo at 100 mg/kg (Rattus norvegicus [5]) | UI (Rattus norvegicus [6]) | Activity [7] | Activity [8] | Activity [9] | Activity [10] | Activity [11] | Activity [12] | Activity [13] | Activity (Rattus norvegicus [14]) |
| --- | --- | --- | --- | --- | --- | --- | --- | --- | --- | --- | --- | --- | --- | --- |
| Nc1ccc(C(=O)/C=C/c2ccc(Cl)cc2)cc1 | 41% | 50% | 60% | 58% | 54% | 18 |  |  |  |  |  |  |  |  |
| Nc1ccc(C(=O)/C=C/c2ccc3c(c2)OCO3)cc1 | 32% | 44% | 55% | 50% | 47% | 20 |  |  |  |  |  |  |  |  |
| Nc1ccc(C(=O)/C=C/c2ccco2)cc1 | 33% | 38% | 42% | 33% | 30% | 29 |  |  |  |  |  |  |  |  |
| COc1ccc(/C=C/C(=O)c2ccc(NC(=O)CBr)cc2)cc1 | 37% | 42% | 46% | 41% | 34% | 28 |  |  |  |  |  |  |  |  |
| O=C(CBr)Nc1ccc(C(=O)/C=C/c2ccc3c(c2)OCO3)cc1 | 40% | 45% | 53% | 48% | 46% | 24 |  |  |  |  |  |  |  |  |
| O=C(CBr)Nc1ccc(C(=O)/C=C/c2ccco2)cc1 | 30% | 37% | 41% | 33% | 25% | 25.8 |  |  |  |  |  |  |  |  |
| CC(Br)C(=O)Nc1ccc(C(=O)/C=C/c2ccc(Cl)cc2)cc1 (configuration not stated) | 39% | 45% | 59% | 54% | 50% | 16.7 |  |  |  |  |  |  |  |  |
| COc1ccc(/C=C/C(=O)c2ccc(NC(=O)C(C)Br)cc2)cc1 (configuration not stated) | 39% | 40% | 40% | 38% | 31% | 30.1 |  |  |  |  |  |  |  |  |
| CC(Br)C(=O)Nc1ccc(C(=O)/C=C/c2ccc3c(c2)OCO3)cc1 (configuration not stated) | 37% | 43% | 56% | 53% | 50% | 18 |  |  |  |  |  |  |  |  |
| CC(Br)C(=O)Nc1ccc(C(=O)/C=C/c2ccco2)cc1 (configuration not stated) | 30% | 37% | 42% | 36% | 34% | 25.3 |  |  |  |  |  |  |  |  |
| CC(=O)c1ccc(OCC(=O)Nc2ccc(C(=O)/C=C/c3ccc(Cl)cc3)cc2)cc1 | 43% | 52% | 61% | 58% | 55% | 8.1 |  |  |  |  |  |  |  |  |
| COc1ccc(/C=C/C(=O)c2ccc(NC(=O)COc3ccc(C(C)=O)cc3)cc2)cc1 | 28% | 35% | 42% | 33% | 30% | 6 |  |  |  |  |  |  |  |  |
| CC(=O)c1ccc(OCC(=O)Nc2ccc(C(=O)/C=C/c3ccco3)cc2)cc1 | 28% | 32% | 45% | 39% | 36% | 5 |  |  |  |  |  |  |  |  |
| C/C(=N/O)c1ccc(OCC(=O)Nc2ccc(C(=O)/C=C/c3ccco3)cc2)cc1 | 36% | 44% | 49% | 48% | 42% | 4.8 | 0.1 mol/mol | 0.12 mol/mol | 0.12 mol/mol | 0.28 mol/mol | 0.14 mol/mol | 0.13 mol/mol | Not Active | 64% |
| COc1ccc(/C=C/C(=O)c2ccc(NC(=O)COCc3c(-c4ccccc4)no[n+]3[O-])cc2)cc1 | 30% | 42% | 56% | 55% | 49% | 2 | 0.11 mol/mol | 0.27 mol/mol | 0.47 mol/mol | 0.482 mol/mol | 0.52 mol/mol | 0.3 mol/mol | Not Active | 73% |
| O=C(COCc1c(-c2ccccc2)no[n+]1[O-])Nc1ccc(C(=O)/C=C/c2ccco2)cc1 | 30% | 45% | 59% | 58% | 49% | 2.5 | 0.16 mol/mol | 0.23 mol/mol | 0.4 mol/mol | 0.499 mol/mol | 0.65 mol/mol | 0.54 mol/mol | Not Active | 76% |
| COc1ccc(/C=C/C(=O)c2ccc(N)cc2)cc1 | 42% | 48% | 51% | 48% | 40% | 22.5 |  |  |  |  |  |  |  |  |
| [O-][n+]1onc(-c2ccccc2)c1CO |  |  |  |  |  | 1.5 |  |  |  |  |  |  |  |  |
